Usually IC50 stands for the concentration that gives 50% inhibition. As usually defined, the efflux ratio is a quotient of directional permeabilities that is used to spot active efflux. For orientation: Ki means the equilibrium dissociation constant of an inhibitor or competing ligand from its target.

The format of data set [1] is in vivo, human. The conditions noted are these: healthy male volunteers.
Data set [2] deals with NTCP (Homo sapiens, UniProt Q14973). Description: NTCP uptake inhibition in transfected HEK cells. The format is in vitro ADME. The procedure, abridged: (§1)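 HEK cells overexpressing NTCP, OAT1, OAT3, OATP2B1, OCT1 or OCT2 were incubated with probe substrate. Pairs were estrone 3-sulfate/cyclosporin A (NTCP), PAH/probenecid (OAT1), furosemide/probenecid (OAT3), estrone 3-sulfate/glibenclamide (OATP2B1), 3H-MPP+/decynium 22 (OCT1) and 3H-MPP+/imipramine (OCT2). IC50 was determined with and without test compound, at ≤50 µM for the parent and ≤10 µM for the metabolite.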

For data set [3], the target named is T1, BCRP (Homo sapiens, UniProt Q9UNQ0).
T1 sequence (Q9UNQ0 1-655): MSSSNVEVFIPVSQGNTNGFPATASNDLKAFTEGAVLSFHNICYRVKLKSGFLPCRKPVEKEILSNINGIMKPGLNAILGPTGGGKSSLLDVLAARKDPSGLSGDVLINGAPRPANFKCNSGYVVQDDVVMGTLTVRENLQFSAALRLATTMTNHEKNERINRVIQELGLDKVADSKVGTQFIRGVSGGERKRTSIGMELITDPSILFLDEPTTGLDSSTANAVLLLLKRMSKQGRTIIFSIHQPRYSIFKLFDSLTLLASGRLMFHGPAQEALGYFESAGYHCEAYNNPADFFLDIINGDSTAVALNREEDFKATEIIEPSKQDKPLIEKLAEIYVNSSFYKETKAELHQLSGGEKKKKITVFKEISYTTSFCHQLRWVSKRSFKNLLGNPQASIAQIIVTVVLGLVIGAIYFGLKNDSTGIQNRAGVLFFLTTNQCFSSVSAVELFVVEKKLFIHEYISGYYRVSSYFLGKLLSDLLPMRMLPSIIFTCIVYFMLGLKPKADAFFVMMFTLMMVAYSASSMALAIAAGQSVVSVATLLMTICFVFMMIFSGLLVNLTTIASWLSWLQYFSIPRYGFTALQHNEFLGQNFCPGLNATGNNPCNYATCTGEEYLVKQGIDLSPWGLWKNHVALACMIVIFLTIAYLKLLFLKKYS
Briefly: Efflux in CPT-B1 cells. The format is in vitro ADME. The note with it: Caco-2. In outline: (§2)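 Bidirectional transport was measured in wildtype Caco-2 cells and in proprietary derivatives with reduced BCRP (CPT-B1) or P-gp (CPT-P1) expression. Test compound was used at 0.5, 2 and 10 μM in wildtype cells and at 2 μM in the reduced-expression lines. Probe substrates served as positive controls and reference inhibitors as negative controls. Efflux ratios were calculated.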
(In general: Passage across Caco-2 layers is used to estimate intestinal permeability.)

For data set [4] the following is noted: darolutamide 600 mg; ref data on file; cited from earlier work.
Data set [5] in a line: Phase I study: darolutamide effect on rosuvastatin pharmacokinetics. The format is in vivo, human. The conditions noted are these: darolutamide 600 mg BID with single dose rosuvastatin 5 mg.
Data set [6] has as its target T2, P-gp (Homo sapiens, UniProt P08183). Briefly: P-gp inhibition in Caco-2 cells. Format: in vitro ADME. In outline:
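Efflux transporter inhibition in Caco-2 monolayers. Test compound at 0.25–60 μM. Probe/reference-inhibitor pairs were digoxin/cyclosporin A (P-gp) and cladribine/Ko143 (BCRP). Probe transport was measured with and without test compound, and IC50 was derived from that inhibition.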

Data set [7] has as its target T2, P-gp. Briefly: Efflux in CPT-P1 cells. The format is in vitro ADME. The conditions noted are these: Caco-2. In outline:
as §2

Data set [8] deals with OATP2B1 (Homo sapiens, UniProt O94956). Description: OATP2B1 uptake inhibition in transfected HEK cells. The format is in vitro ADME. The procedure, abridged:
as §1

Data set [9] deals with CYP3A4. The conditions noted are these: healthy volunteers; ref data on file; cited from earlier work.
The conditions of data set [10]: rodents; cited from earlier work.
Data set [11] concerns P-gp and BCRP. Briefly: Efflux in wildtype Caco-2 cells. Format: in vitro ADME. The conditions noted are these: human. The procedure, abridged:
as §2

Data set [12] concerns CYP1A2. Format: in vitro ADME. The note with it: primary human hepatocytes, three donors, 3 days dosing, 0.005–10 mg/l.
For data set [13] the following is noted: cited from earlier work.
Data set [14] addresses T1, BCRP. Description: Efflux in BCRP-MDCK cells. Format: in vitro ADME. The conditions noted are these: reduced in the presence of BCRP-specific inhibitor Ko143.
The target in data set [15] is T3, UGT1A1 (Homo sapiens, UniProt P22309).
T3 sequence (P22309 26-533): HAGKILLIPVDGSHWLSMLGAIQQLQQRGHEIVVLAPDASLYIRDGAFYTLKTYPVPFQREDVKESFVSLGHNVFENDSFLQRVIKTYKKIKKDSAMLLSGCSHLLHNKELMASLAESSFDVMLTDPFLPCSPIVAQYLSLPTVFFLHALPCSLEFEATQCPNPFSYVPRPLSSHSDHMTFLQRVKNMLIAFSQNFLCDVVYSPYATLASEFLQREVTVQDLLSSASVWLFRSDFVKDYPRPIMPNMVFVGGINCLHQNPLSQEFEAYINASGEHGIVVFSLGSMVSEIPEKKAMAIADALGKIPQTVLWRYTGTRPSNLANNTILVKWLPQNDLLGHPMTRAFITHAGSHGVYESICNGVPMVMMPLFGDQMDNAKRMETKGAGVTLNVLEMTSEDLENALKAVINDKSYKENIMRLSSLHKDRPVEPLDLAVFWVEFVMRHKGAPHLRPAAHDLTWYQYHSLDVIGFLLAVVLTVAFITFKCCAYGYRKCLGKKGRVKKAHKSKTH
Description: UGT1A1 inhibition in human liver microsomes. The note with it: read-out: Ki, UGT1A1. Format: in vitro ADME. The procedure, abridged:
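Glucuronidation of UGT-selective substrates was measured in human liver microsomes with and without test compound, using a rank-order approach. Standard inhibitors for each isoform were incubated in parallel as positive controls.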
On the technique in general: Liver microsomes are vesicles of endoplasmic reticulum, rich in cytochrome P450 enzymes.

T2 sequence (P08183 whole entry): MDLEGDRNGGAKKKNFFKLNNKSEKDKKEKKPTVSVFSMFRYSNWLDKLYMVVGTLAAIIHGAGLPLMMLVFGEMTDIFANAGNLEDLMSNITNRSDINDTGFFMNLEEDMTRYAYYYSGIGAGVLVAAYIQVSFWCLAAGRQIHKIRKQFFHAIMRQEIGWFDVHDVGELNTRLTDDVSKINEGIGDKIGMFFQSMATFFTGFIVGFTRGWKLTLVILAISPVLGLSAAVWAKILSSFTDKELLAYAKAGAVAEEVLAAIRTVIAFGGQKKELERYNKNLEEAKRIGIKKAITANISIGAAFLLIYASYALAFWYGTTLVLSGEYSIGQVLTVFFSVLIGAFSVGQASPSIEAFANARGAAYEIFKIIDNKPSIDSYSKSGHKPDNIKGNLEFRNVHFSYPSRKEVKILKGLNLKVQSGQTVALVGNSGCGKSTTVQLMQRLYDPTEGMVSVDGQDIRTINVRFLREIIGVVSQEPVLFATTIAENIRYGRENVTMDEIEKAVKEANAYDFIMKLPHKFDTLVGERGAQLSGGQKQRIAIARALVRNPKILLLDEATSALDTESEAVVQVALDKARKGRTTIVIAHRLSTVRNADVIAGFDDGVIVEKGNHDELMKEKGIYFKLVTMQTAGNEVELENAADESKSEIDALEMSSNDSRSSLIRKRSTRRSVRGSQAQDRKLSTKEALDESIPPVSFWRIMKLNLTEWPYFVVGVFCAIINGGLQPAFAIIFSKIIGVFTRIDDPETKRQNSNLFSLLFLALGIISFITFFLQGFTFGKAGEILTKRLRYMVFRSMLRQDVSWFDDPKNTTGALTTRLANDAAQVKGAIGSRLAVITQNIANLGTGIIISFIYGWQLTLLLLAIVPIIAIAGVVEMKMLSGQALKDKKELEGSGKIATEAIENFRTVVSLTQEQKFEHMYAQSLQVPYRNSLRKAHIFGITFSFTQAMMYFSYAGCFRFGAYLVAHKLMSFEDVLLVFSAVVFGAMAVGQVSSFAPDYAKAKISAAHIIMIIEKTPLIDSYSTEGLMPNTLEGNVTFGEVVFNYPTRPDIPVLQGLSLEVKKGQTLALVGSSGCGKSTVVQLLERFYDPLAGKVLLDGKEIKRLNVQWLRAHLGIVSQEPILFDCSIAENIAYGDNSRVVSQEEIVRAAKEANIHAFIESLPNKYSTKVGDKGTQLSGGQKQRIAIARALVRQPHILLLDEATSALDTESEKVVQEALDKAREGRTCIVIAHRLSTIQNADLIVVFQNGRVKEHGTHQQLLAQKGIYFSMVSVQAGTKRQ
Sequence of OATP2B1 (O94956 whole entry): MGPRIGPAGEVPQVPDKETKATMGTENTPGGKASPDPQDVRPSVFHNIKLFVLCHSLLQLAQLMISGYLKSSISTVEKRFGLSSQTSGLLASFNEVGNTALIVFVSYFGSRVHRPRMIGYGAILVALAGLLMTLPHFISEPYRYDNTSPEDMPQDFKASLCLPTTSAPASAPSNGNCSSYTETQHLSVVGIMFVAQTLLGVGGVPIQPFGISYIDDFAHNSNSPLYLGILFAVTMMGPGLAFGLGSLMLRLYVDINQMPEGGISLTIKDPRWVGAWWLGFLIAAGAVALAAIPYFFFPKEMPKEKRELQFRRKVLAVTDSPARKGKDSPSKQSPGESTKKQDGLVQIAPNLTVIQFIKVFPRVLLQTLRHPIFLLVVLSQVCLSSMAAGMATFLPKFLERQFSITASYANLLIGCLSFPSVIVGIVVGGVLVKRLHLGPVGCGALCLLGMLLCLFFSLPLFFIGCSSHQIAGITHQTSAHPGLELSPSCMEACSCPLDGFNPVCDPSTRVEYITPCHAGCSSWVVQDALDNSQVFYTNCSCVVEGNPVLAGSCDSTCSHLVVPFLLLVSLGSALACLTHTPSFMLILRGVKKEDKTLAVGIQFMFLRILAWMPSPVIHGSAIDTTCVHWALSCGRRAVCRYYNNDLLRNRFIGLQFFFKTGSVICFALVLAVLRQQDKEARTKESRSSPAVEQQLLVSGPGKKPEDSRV
Sequence of NTCP (Q14973 whole entry): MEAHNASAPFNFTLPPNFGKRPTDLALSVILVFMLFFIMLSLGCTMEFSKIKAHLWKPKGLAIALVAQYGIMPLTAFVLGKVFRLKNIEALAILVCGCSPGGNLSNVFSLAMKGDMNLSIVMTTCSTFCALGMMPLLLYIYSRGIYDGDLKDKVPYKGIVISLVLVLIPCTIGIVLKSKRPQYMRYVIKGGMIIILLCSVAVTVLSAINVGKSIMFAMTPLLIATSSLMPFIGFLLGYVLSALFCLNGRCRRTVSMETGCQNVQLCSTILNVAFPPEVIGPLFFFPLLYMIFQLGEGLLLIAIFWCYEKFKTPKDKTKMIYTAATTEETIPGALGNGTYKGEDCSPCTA

For the compound `CC(O)c1cc(C(=O)N[C@@H](C)Cn2ccc(-c3ccc(C#N)c(Cl)c3)n2)[nH]n1` (some centres unmarked) [Darolutamide, darolutamide], the “safety with concomitant dabigatran etexilate or midazolam” value in [1] is on record as “No safety concerns were identified”. Moreover, the results for the IC50 in data set [2], in data set [6] and in data set [8] were more than 50 µM, 16.4 µM and more than 50 µM, respectively. For the same compound, the efflux ratio at 2 μM is 36 in [3], 3.6 in data set [7] and 98 in data set [11]. Moreover, in [4], the “clinically relevant intestinal concentration” value is 270 µM. Moreover, the “effect of rosuvastatin on darolutamide exposure” value in [5] is “no clinically relevant effects”. Further, in [9], the “share of clearance attributed to CYP3A4 metabolism” value is reported as 30%. Further, the “penetration of the blood-brain barrier” value in data set [10] is given as “low penetration”. Also, the efflux ratio at 0.5 μM in data set [11] turned out to be 78. In addition, in data set [11], the efflux ratio at 10 μM was 14.

Take `CC(=O)c1cc(C(=O)N[C@@H](C)Cn2ccc(-c3ccc(C#N)c(Cl)c3)n2)[nH]n1` [Keto-darolutamide, keto-darolutamide]: the “maximal fold induction of CYP1A2” value in data set [12] was less than 2 fold. Besides, in data set [13], the “fraction unbound in human plasma, fold lower compared with darolutamide” value was ~ 40 fold. In addition, the efflux ratio in data set [14] is more than 2. Besides, in [15], the Ki was 8.13 µM.

The values are drawn from paper PMC6828636 (European Journal of Drug Metabolism and Pharmacokinetics, 2019).
